MIC data for twelve molecules are collected here from ChEMBL document CHEMBL2146440, “Rearranged benzophenones and prenylated xanthones from Garcinia propinqua twigs” (2012).

Experiment [1] concerns Staphylococcus aureus. The experiment can be described thus: Antibacterial activity against Staphylococcus aureus TISTR 1466 by two-fold broth dilution method. The format is functional. (In general: In broth dilution the organism is exposed to a series of concentrations in liquid medium.)
The test system of experiment [2] is Staphylococcus aureus. The experiment can be described thus: Antibacterial activity against methicillin-resistant Staphylococcus aureus SK1 by two-fold broth dilution method. The format is functional. An outline of the steps: (§1)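 MRSA SK1 was tested in a panel with Gram-positive S. aureus TISTR 1466 and Gram-negative E. coli TISTR 780 and S. typhimurium TISTR 292. Values are in μg/mL.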

The subject of experiment [3] is Escherichia coli. As to the kind of experiment: Antibacterial activity against Escherichia coli TISTR 780 by two-fold broth dilution method. The format is functional.
Experiment [4] deals with Salmonella typhimurium. The experiment can be described thus: Antibacterial activity against Salmonella typhimurium TISTR 292 by two-fold broth dilution method. The format is functional, Salmonella enterica subsp. enterica serovar Typhimurium.
Experiment [5] has as its system Staphylococcus aureus. As to the kind of experiment: Antibacterial activity against methicillin-resistant Staphylococcus aureus SK1 at >128 ug/mL by two-fold broth dilution method. The format is functional, organism-based. In outline:
as §1

Experiment [6] deals with Staphylococcus aureus. The experiment can be described thus: Antibacterial activity against Staphylococcus aureus TISTR 1466 at >128 ug/mL by two-fold broth dilution method. The format is functional, organism-based.

Converted amounts (≈) assume the structure as drawn. The source made the active and inactive calls. No cut-off for these calls is given here.

As usually defined, the MIC is the lowest concentration found to suppress growth. In turn, `CN[C@H](CC(C)C)C(=O)N[C@H]1C(=O)N[C@@H](CC(N)=O)C(=O)N[C@H]2C(=O)N[C@H]3C(=O)N[C@H](C(=O)N[C@H](C(=O)O)c4cc(O)cc(O)c4-c4cc3ccc4O)[C@H](O)c3ccc(c(Cl)c3)Oc3cc2cc(c3O[C@@H]2O[C@H](CO)[C@@H](O)[C@H](O)[C@H]2O[C@H]2C[C@](C)(N)[C@H](O)[C@H](C)O2)Oc2ccc(cc2Cl)[C@H]1O` [VANCOMYCIN] registered a minimal inhibitory concentration (MIC) in experiment [1] of 0.25 µg/mL (≈ 0.173 µM).
For `C=CC(C)(C)c1c2c(c(O)c3c(=O)c4ccc(O)c(OC)c4oc13)C=CC(C)(C)O2`, the MIC in experiment [2] worked out at 4 µg/mL (≈ 9.79 µM); in experiment [1] it was 2 µg/mL (≈ 4.9 µM); in experiment [3], 128 µg/mL (≈ 313 µM); in experiment [4] (Salmonella enterica) it was 128 µg/mL (≈ 313 µM).
Consider `COc1c(CC=C(C)C)c(O)c2c(=O)c3ccc(O)c(OC)c3oc2c1CC=C(C)C` [DOITUNGGARCINONE C], for which the MIC in experiment [2], in experiment [1] and in experiment [3] was 128 µg/mL (≈ 302 µM) in each case.
Take `C=CC(C)(C)c1c2c(c(O)c3c(=O)c4ccc(O)c(O)c4oc13)C=CC(C)(C)O2` [MACLURAXANTHONE]: the MIC in experiment [2] came to 4 µg/mL (≈ 10.1 µM); in experiment [1] it was 4 µg/mL (≈ 10.1 µM); in experiment [3], 128 µg/mL (≈ 325 µM).
In the case of `CC(C)=CCc1c2c(c3oc4c(O)ccc(O)c4c(=O)c3c1O)C=CC(C)(C)O2` [MORUSIGNIN J], the MIC in experiment [1] and in experiment [3] was 128 µg/mL (≈ 325 µM) each time.
For the molecule `C=C(C)CC[C@@H]1C[C@]2(CC=C(C)C)C(=O)/C(=C(\O)c3ccccc3)C(=O)[C@]3(CC=C(C)C)C[C@@]1(C)O[C@@]32O` [XEROPHENONE A], the minimal inhibitory concentration (MIC) in experiment [2], in experiment [3] and in experiment [4] (Salmonella enterica) was 128 µg/mL (≈ 247 µM) throughout. The MIC entry in experiment [1] is “inactive”.
On to `C=C(C)CC[C@@H]1C[C@@]2(CC=C(C)C)C(=O)[C@]3(CC=C(C)C)C[C@@]1(C)C2(O)/C(=C(/O)c1ccccc1)C3=O` (relative stereo), for which the MIC in experiment [2] came out at 64 µg/mL (≈ 127 µM); in experiment [1], 64 µg/mL (≈ 127 µM); in experiment [3], 128 µg/mL (≈ 255 µM); in experiment [4] (Salmonella enterica), 128 µg/mL (≈ 255 µM).
As to GENTAMICIN, the figures for the MIC in experiment [3] and in experiment [4] (Salmonella enterica subsp. enterica serovar Typhimurium) were 0.25 µg/mL and 0.125 µg/mL, respectively.
Turning to `CC(C)=CCc1c(O)c(CC=C(C)C)c2oc3c(O)ccc(O)c3c(=O)c2c1O` [GARTANIN], the MIC in experiment [1], in experiment [3] and in experiment [4] (Salmonella enterica) was 128 µg/mL (≈ 323 µM) each time. In experiment [5], the MIC entry was “inactive”.
`COc1c(O)ccc2c(=O)c3c(O)c4c(c(CC=C(C)C)c3oc12)OC(C)(C)C=C4`: the MIC in experiment [3] and in experiment [4] (Salmonella enterica) was 128 µg/mL (≈ 313 µM) throughout. For the same molecule, the MIC result in experiment [5] and in experiment [6] was “inactive” in each case.
In the case of `COc1c(CC=C(C)C)c(O)c2c(=O)c3ccc(O)c(O)c3oc2c1CC=C(C)C` [DULXANTHONE B], the MIC stood at 16 µg/mL (≈ 39 µM) in experiment [2], 32 µg/mL (≈ 78 µM) in experiment [1], 128 µg/mL (≈ 312 µM) in experiment [3] and 128 µg/mL (≈ 312 µM) in experiment [4] (Salmonella enterica).
For the molecule `C=C(C)CC[C@@H]1C[C@]23CC4C(C)(C)c5ccccc5C(=O)C45C(=O)[C@@](CC=C(C)C)(C[C@@]1(C)[C@]52O)C3=O` (relative stereo), the MIC in experiment [1], in experiment [3] and in experiment [4] (Salmonella enterica) was 128 µg/mL (≈ 256 µM) each time. Also, in experiment [5], the MIC entry is “inactive”.
